# UBC13 inh = inhibitors of human UBC13 polyubiquitin chain formation; actives 0.47% (n = 330,000); AID 485273; inhibition, % at 20 µM; TR-FRET; P61088; in the data active = inhibition above about 45%, passing the limit was not always enough; inconclusive = no clear call, values can overlap the other calls
# M18AAP inhibitor = blocks P. falciparum M18 aspartyl aminopeptidase | inhibition, % at 7.35 µM | AID 1822 | recombinant PfM18AAP, H-Glu-NHMec fluorogenic cleavage | actives 1.2% (n = 290,000);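 active = inhibition above the campaign mean inhibition over all tested compounds plus 3 SD, cut at about 28% in these data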;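 note: 0% = plate median of test compound wells and 100% = 2 mM ZnCl2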
# Apaf1 inhib = blocks human Apaf-1 apoptosome activity. O14727. AID 489030. inhibition, % at 20 µM. actives 0.71% (n = 330,000). reconstituted apoptosome caspase-3 activity, DEVD-Rh110 fluorescence; active = inhibition of at least 40% at 20 µM;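 note: plate controls were DMSO wells for no effect and DEVD-CHO caspase inhibitor wells for full effect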
# Target sequence (O14727 whole entry, looked up): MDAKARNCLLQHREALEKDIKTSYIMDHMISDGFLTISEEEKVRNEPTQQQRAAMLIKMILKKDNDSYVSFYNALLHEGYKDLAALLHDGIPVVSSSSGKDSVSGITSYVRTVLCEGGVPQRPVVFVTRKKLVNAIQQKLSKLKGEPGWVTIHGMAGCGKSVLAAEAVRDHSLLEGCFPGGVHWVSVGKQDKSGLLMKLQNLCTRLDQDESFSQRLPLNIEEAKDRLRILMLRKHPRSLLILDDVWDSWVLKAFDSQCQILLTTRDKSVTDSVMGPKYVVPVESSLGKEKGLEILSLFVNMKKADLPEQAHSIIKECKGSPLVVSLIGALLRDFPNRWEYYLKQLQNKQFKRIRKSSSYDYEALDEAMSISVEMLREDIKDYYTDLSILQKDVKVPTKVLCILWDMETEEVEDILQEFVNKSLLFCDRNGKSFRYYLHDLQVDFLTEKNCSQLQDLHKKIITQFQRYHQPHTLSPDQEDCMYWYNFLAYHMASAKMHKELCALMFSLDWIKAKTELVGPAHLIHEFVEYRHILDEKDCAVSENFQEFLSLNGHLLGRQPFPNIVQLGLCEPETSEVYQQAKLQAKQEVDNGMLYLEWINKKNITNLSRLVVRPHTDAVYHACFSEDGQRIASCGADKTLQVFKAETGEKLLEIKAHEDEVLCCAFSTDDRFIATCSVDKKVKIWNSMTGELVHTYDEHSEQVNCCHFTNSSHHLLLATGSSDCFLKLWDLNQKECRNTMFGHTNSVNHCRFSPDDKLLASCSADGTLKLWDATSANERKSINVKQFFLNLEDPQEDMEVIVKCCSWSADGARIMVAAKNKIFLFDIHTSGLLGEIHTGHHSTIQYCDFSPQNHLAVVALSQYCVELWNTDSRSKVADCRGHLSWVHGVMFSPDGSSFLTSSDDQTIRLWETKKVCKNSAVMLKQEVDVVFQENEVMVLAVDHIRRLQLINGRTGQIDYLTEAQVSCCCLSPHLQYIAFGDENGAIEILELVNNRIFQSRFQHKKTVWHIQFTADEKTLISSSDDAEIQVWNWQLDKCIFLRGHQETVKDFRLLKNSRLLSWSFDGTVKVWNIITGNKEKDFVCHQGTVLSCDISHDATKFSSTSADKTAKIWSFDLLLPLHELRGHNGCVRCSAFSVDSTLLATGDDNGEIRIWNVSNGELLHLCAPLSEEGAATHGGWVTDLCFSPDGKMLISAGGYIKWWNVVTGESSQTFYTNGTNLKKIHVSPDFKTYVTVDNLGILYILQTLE
#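 Material: reconstituted apoptosome with Apaf-1, cytochrome c, caspase-9, procaspase-3, dATP / Buffer or medium: pH 7.5 Hepes buffer with CHAPS, BSA, DTT / Also added: cytochrome c with DEVD-Rh110 / Schedule: compound with Apaf-1, dATP, procaspase-3 30 min, then 50 min reaction, room temperature / Technique: rhodamine 110 fluorescence at Ex 480/Em 540 nm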
# ZTA counter = ZTA (EBV) inhibition in EBNA-1 counter-screen. P03206. ZTA-DNA binding, fluorescence polarization. inhibition, % at 11 µM. actives 0.15% (n = 320,000). AID 2234; in the data active = inhibition above about 33%
# EBNA-1 inh = blocks EBNA-1 binding to DNA; EBNA-1 DNA binding, fluorescence polarization; inhibition, % at 14.8 µM; actives 0.34% (n = 300,000); in the data active = inhibition above about 28%
# PfGluPho inh = PfG6PD (Plasmodium falciparum) enzyme inhibition; PfGluPho enzyme, NADPH resazurin-diaphorase fluorescence; inhibition, % at 20 µM; actives 0.78% (n = 350,000); AID 504690;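 active = inhibition reaching at least a set limit at 20 µM in the primary screen, cut at about 59% in these data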;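 note: 0% = DMSO wells with substrate and 100% = DMSO wells lacking glucose-6-phosphate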
# EBNA-1 inh conf = EBNA-1 (EBV) inhibition, confirmation. inhibition, % at 14.8 µM. Recombinant EBNA-1 DBD, Cy5-DNA fluorescence polarization. actives 35% (n = 830). shares compounds with EBNA-1 inh;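 active = mean inhibition across replicates above a set limit taken from the earlier primary screen, cut at about 28% in these data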;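 note: plate controls were EBNA-1 protein with DMSO for no effect and wells lacking EBNA-1 for full effect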
# ZTA DNA inh trip = counter-screen for EBNA-1 inhibitors: Epstein-Barr virus ZTA inhibitors, triplicate | 830 tested, under 10 active | shares compounds with EBNA-1 inh | inhibition, % at 11.1 µM | Zta-ZRE DNA binding, Cy5 fluorescence polarization;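 active = mean inhibition over triplicates above a set limit taken from the primary EBNA-1 screen, cut at about 37% in these data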;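 note: purified full length Zta protein with Cy5 labeled ZRE DNA probe; 0% = Zta with DMSO and 100% = wells lacking Zta protein; inhibitors lower polarization by freeing the labeled DNA probe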
# Starred values were filed as active, the others as inactive; ? = inconclusive; . = no result shown; + = active, no number; ! = repeats disagree. A selection: hits, their analogues and other compounds. The true share with any hit is near 2.9%.
SMILES,UBC13 inh,M18AAP inhibitor,Apaf1 inhib,ZTA counter,EBNA-1 inh,PfGluPho inh,EBNA-1 inh conf,ZTA DNA inh trip
Cc1nc(Nc2ccc(Cl)cc2)c2oc3ccccc3c2n1,4,2,15,-1,0,7,.,.
COc1ccc(CNc2nc(NCc3ccc(OC)cc3)c3[nH]cnc3n2)cc1,-7,.,20,-7,39*,-1,7,11
CCC(C)NC(=O)c1ccccc1NC(=O)COc1ccc(OC)cc1 (stereo unspecified),-10,-8,7,.,.,-2,.,.
Cc1cccnc1NC(=O)c1ccc(S(=O)(=O)N2CCC(C)CC2)cc1,-7,.,-1,18,31*,-13,4,2
C=CCn1c(=NC(=O)c2cc(-c3cccs3)nc3ccccc23)sc2cc(S(N)(=O)=O)ccc21,26,6,-3,7,29*,14,22,10
COc1ccc2cc(/C=N/NC(=O)CN(c3ccccc3)S(=O)(=O)c3ccccc3)c(Cl)nc2c1,-12,0,17,-4,35*,.,7,-10
Cc1ccc(N=Nc2ccc(O)c(/C=N\NC(=O)c3ccc(N)cc3)c2)cc1C,-22,8,8,-3,38*,6,-6,23
Cc1ccc(NC(=O)CCn2c(=S)oc3ccccc32)cc1,0,8,-3,-4,43*,-7,55*,1
COc1ccc(-c2ccc(C#N)c(SCC(=O)NC3CC3)n2)cc1OC,6,-4,-6,6,32*,-8,13,4
O=C(N/N=C/c1ccc(N2CCCCC2)o1)c1ccccc1,.,10,.,3,-12,17,.,.
O=C(N/C(=C/c1ccco1)C(=O)N1CCCCCC1)c1ccccc1,-5,17,10,4,0,-7,.,.
CCOc1ccc(NC(=O)C(=O)N/N=C\c2ccc(CNS(=O)(=O)c3ccccc3)o2)cc1,-14,1,-11,-14,63*,15,58*,-2
O=C(Nc1ccccc1)N1CCCC1,2,-4,-6,3,1,-2,.,.
CCC(=O)Nc1nc2ccccc2n1Cc1ccc(Cl)cc1,17,-1,29,1,-2,-13,.,.
Oc1ccc(C[C@H]2CNC(=S)N2CC2CCCN2C[C@H](Cc2ccccc2)N2C[C@H](Cc3ccc(O)cc3)N(CCc3ccccc3)C2=S)cc1 (stereo partly specified),.,.,.,.,.,0,.,.
O=C(COC(=O)c1cc(NS(=O)(=O)c2cccs2)ccc1O)Nc1cc(Cl)ccc1Cl,-5,4,-9,12,36*,-1,15,6
CCOC(=O)C1=C(C)OC(N)=C(C#N)C1c1ccsc1 (stereo unspecified),4,3,-11,7,5,-35,.,.
O=C(C1CCN(S(=O)(=O)c2ccccc2F)CC1)N1CCCC1,-2,.,0,.,.,-3,.,.
COc1ccccc1C(=O)Nc1nnc(-c2ccc(F)cc2)s1,23,7,-1,3,+,-15,4,1
O=C(CN1CCN(Cc2ccccc2)CC1)N/N=C/c1cccnc1,-4,8,-28,-11,-1,-1,.,.
COc1ccc(C(=O)Nc2cc(Cl)ccc2OC(=O)c2ccc(OC)cc2)cc1,0,1,-2,-1,-3,34,.,.
CC(Sc1nnc(CN2CCCC2)n1Cc1ccccc1)C(=O)Nc1ccc(F)cc1Cl (stereo unspecified),.,.,.,.,.,8,.,.
Cc1ccc(Nc2nc(Oc3ccc(OCc4ccccc4)nn3)nc(N3CCOCC3)n2)cc1,11,10,15,-6,32*,13,3,-5
O=C(NCc1ccccc1)c1cc[n+]([O-])cc1,3,1,0,9,7,-6,.,.
CC(C)(C)C1(O)CC(C(F)(F)F)=NN1C(=O)Cc1ccc([N+](=O)[O-])cc1 (stereo unspecified),-2,1,3,-6,-2,17,.,.
SMILES,UBC13 inh,M18AAP inhibitor,Apaf1 inhib,ZTA counter,EBNA-1 inh,PfGluPho inh,EBNA-1 inh conf,ZTA DNA inh trip
COc1ccc(C2(c3ccc(OC)cc3)NC(=O)N(CC(=O)N(C)C)C2=O)cc1,-2,-6,-131,-6,-15,-7,.,.
Nc1c(C(=O)Nc2ccc3c(c2)OCCO3)nnn1Cc1cccc(Br)c1,3,.,12,-1,36*,12,30*,1
CC(=O)Nc1nnc(SCC(=O)c2ccc3c(c2)Cc2ccccc2-3)s1,-9,0,8,9,40*,8,43*,3
CCC(=O)Nc1nnc(SCC(=O)c2ccc3c(c2)Cc2ccccc2-3)s1,-1,0,6,6,31*,-5,21,1
CC[C@H]1CC2CN3CCc4c([nH]c5c([C@H]6C[C@H]7[C@H](CC)CN(C)[C@@H](Cc8c6[nH]c6ccccc86)[C@H]7C(=O)OC)c(OC)ccc45)C(C(=O)OC)(C2)C13,14,.,32,-1,-11,.,.,.
COc1ccc(CN2CC(C(=O)N3CCOCC3)CC2=O)cc1 (stereo unspecified),2,-10,8,-3,47*,-1,-13,-26
O=C(CCn1c(=S)oc2ccccc21)Nc1ccc(F)cc1,10,-15,-12,7,48*,4,19,2
Cc1ccccc1OCCn1cc(/C=C(\C#N)C(=O)NCc2ccco2)c2ccccc21,-7,-8,5,-4,34*,-2,51*,4
O=C(CSc1nc(=O)[nH]c2c1CCCC2)Nc1ccc(F)cc1F,4,.,2,8,-1,2,.,.
CCCCCCCNC(=O)C1(CC2CC(c3ccc(Cl)cc3)=NO2)CCN(C(=O)Cc2ccc(F)cc2)CC1 (stereo unspecified),-3,7,17,4,-2,8,.,.
COc1ccc(NC(=O)c2sc3nc(N4CCCC4)c4c(c3c2N)CC(C)(C)OC4)cc1,23,13,13,1,-5,32,.,.
C[C@@H](c1ccccc1)N1C[C@H]2CCCN2c2cc(Br)ccc2S1(=O)=O,.,.,16,.,.,12,.,.
O=C(Nc1ccc(N2CCCC2)c(Cl)c1)c1ccc([N+](=O)[O-])cc1,-13,-2,5,3,-6,12,.,.
CCOC(=O)c1c(C)[nH]c(C(=O)COC(=O)CCS(=O)(=O)c2ccc(C)cc2)c1C,5,0,13,1,39*,17,29*,6
O=c1c2ccccc2oc2ccc(NCCCn3ccnc3)cc12,-10,1,10,15,-3,3,.,.
CCn1ncc(CN2CCC(n3nccc3NC(=O)c3ccccc3Cl)CC2)c1C,.,.,.,.,.,-12,.,.

# Bioassay records as filed in PubChem BioAssay.
